We go through 7 compounds from paper PMC9082781 (ACS infectious diseases, 2021).

Data set [1] has as its system E. coli ATCC25922.
Data set [2] concerns P. aeruginosa PAO1. It is filed as cell-based, Pseudomonas aeruginosa.
Data set [3] concerns S. aureus USA300 LAC. The following applies: for Minimal inhibitory concentration (MIC): USA300, pH 7.4; for MIC SA: USA300.
Data set [4] deals with Klebsiella pneumonia ATCC 13883. It is filed as cell-based, Klebsiella pneumoniae.
The test system of the next data set is HaCaT cells. It is filed as cell-based, human.
Data set [5] concerns S. aureus USA300 LAC. The data set can be described thus: Resistance development, multiple passage experiment. The data set is classed as cell-based, Staphylococcus aureus. The following applies: 14 days/passages at sub-MIC; average of three independent experiments.
The test system of the next data set is C57BL/6 mice. As to the kind of experiment: In vivo toxicity. Details: species or system mouse.
For the next data set, the target named is S. aureus V8 protease (Staphylococcus aureus, UniProt P0C1U8). The data set is classed as in vitro ADME. The following applies: 10 mM PBS pH 7.4, 37 °C, 3 h and 1 day, SDS-PAGE, Coomassie.
The test system of data set [6] is S. aureus USA300 LAC. As to the kind of experiment: Bacterial membrane permeation. The data set is classed as cell-based, Staphylococcus aureus. The settings on record: 12.5 μM, 37 °C, fluorescence read every 5 min. A digest of the protocol:
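Exponential-phase S. aureus USA300 at final OD600 ~0.1 in TSB or PBS, with propidium iodide (20 μM as added) and serially diluted peptide (12.5 μM in figure). Daptomycin and rifamycin serve as controls. Incubated at 37 °C with 100 rpm shaking in a plate reader. Fluorescence (ex 584/em 620 nm) read every 5 min for 24 cycles; average values plotted.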

Data set [7] concerns S. aureus USA300 LAC. The data set can be described thus: Systemic efficacy in neutropenic murine infection model. The data set is classed as in vivo, mouse. The following applies: neutropenic mice, single dose 5 mg/kg i.p., n = 8, vs untreated. In short, it runs like this:
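Female C57BL/6 mice, 6 weeks old, made neutropenic with cyclophosphamide (day 1 150 mg/kg, day 4 100 mg/kg). Day 5: i.p. infection with ~2×10⁶ CFU S. aureus USA300. Single i.p. peptide dose 2 h later. Spleen, liver, lung and kidney weighed, homogenized in PBS, diluted, plated on blood agar (37 °C, overnight). CFU per tissue; Mann-Whitney test.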

Data set [8] concerns MCP-1, IL-17A, IL-10, TNF-α. The data set can be described thus: Cytokine levels in tissues surrounding catheters. The data set is classed as in vivo, mouse. The following applies: tissue surrounding catheter, day 3 after peptide treatment. In short, it runs like this: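 Catheter biofilm mouse model under ketamine/xylazine (100/10 mg/kg) anesthesia. Peptide 15 mg/kg injected at five sites in and around the catheter 2 h post infection. Untreated infected and uninfected-catheter groups included. Day 3: CO₂ euthanasia, peri-catheter tissue harvested and homogenized, stored at −80 °C. Cytokines quantified by individual mouse cytokine ELISA kits in duplicate with standards.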

For the next data set, the target named is fungal proteinase K (Parengyodontium album, UniProt P06873). The data set can be described thus: Protease stability by SDS-PAGE, proteinase K. It is filed as in vitro ADME. The following applies: 10 mM PBS pH 7.4, 37 °C, 1 day, Coomassie.
Data set [9] relates to human red blood cells. The data set is classed as cell-based. The settings on record: red cells of human, 1 h.
The subject of data set [10] is P. aeruginosa PAO1. The settings on record: LL-37; ref [36]; cited from earlier work.
The test system of data set [11] is human red blood cells. The following applies: LL-37; ref [36]; cited from earlier work.
Data set [12] deals with Klebsiella pneumonia ATCC 13883. The settings on record: LL-37; ref [36]; cited from earlier work.
For data set [13], the system named is E. coli ATCC25922. The following applies: LL-37; ref [36]; cited from earlier work.

Values after ≈ are worked out from the molar mass of the structure shown. Where two headings read alike, the source gives them in different places. Non-standard residues stand in square brackets, D forms with d. Residues, ends and D or L forms follow the SMILES beside them. *: point of attachment. Decanoyl = CCCCCCCCCC(=O)*; Octanoyl = CCCCCCCC(=O)*

Chain of S. aureus V8 protease (P0C1U8 69-336): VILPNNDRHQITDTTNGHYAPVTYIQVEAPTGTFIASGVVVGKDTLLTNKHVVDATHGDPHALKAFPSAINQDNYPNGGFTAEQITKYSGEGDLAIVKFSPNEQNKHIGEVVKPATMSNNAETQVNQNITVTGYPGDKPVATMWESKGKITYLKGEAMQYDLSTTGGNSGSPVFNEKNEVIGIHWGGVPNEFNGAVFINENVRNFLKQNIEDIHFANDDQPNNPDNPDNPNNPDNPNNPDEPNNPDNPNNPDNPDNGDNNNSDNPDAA
Chain of fungal proteinase K (P06873 106-384): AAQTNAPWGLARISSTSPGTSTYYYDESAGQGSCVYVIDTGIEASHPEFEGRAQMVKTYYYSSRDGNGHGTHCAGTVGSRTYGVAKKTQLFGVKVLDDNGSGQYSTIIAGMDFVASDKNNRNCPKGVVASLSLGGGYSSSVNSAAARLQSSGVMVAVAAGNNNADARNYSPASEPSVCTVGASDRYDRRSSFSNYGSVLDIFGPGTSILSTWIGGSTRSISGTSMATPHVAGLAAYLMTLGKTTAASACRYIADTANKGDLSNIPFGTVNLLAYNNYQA

Regarding `CCCCCCCC(=O)N[C@@H](CCCCN)C(=O)N[C@@H](CCCNC(=N)N)C(=O)N[C@H](C(=O)N[C@@H](Cc1c[nH]c2ccccc12)C(=O)N[C@@H](CCC(N)=O)C(=O)N[C@@H](CCCNC(=N)N)C(=O)N[C@H](C(=O)N[C@@H](CCCCN)C(=O)N[C@@H](CC(=O)O)C(=O)N[C@@H](Cc1ccccc1)C(N)=O)[C@@H](C)CC)[C@@H](C)CC` [Peptide C8-KR10] (Octanoyl-KRIWQRIKDF-NH2), the “MIC EC” value against E. coli ATCC25922 [1] amounted to 6.2 µM (≈ 9.39 µg/mL). Also, the “MIC PA” value in the data set with P. aeruginosa PAO1 [2] amounted to 6.2 µM (≈ 9.39 µg/mL). The “Minimal inhibitory concentration (MIC)” value in the data set on S. aureus USA300 LAC [3] worked out at 6.2 µM (≈ 9.39 µg/mL). Further, the “MIC KP” value in data set [4] worked out at 25 µM (≈ 37.9 µg/mL). Moreover, the “relative toxicity to HaCaT cells” value in the data set on HaCaT cells is on record as “slightly less toxic than C8-KR10d”.

In the case of `CCCCCCCCCC(=O)N[C@H](CCCCN)C(=O)N[C@H](CCCNC(=N)N)C(=O)N[C@@H](C(=O)N[C@H](Cc1c[nH]c2ccccc12)C(=O)N[C@H](CCC(N)=O)C(=O)N[C@H](CCCNC(=N)N)C(=O)N[C@@H](C(=O)N[C@H](CCCCN)C(N)=O)[C@H](C)CC)[C@H](C)CC` [Peptide C10-KR8d] (Decanoyl-[dK][dR][dI][dW][dQ][dR][dI][dK]-NH2), in the data set on S. aureus USA300 LAC [5], the “MIC increase during serial passages” value is “no changes”. Further, the survival entry in the data set on C57BL/6 mice (10 mg/kg i.p., female C57BL/6 mice n=3, 5 days observation) is listed as “all mice survived”. The survival entry in the data set on C57BL/6 mice (20 mg/kg i.p., female C57BL/6 mice n=3, 5 days observation) was “all mice survived”. In addition, the survival result with C57BL/6 mice (40 mg/kg i.p., female C57BL/6 mice n=3, died in a day) is “all mice died”. In addition, the “maximal tolerated dose (MTD)” value in the data set with C57BL/6 mice (i.p., C57BL/6 mice, 20 mg/kg or more but less than 40 mg/kg) is no less than 20 mg/kg. At S. aureus V8 protease, the “stability to S. aureus V8 protease” value was “resistant”. Also, the “MIC PA” value with P. aeruginosa PAO1 [2] is 6.2 µM (≈ 7.94 µg/mL). Further, in the data set with S. aureus USA300 LAC [6], the “membrane permeation (propidium iodide fluorescence)” value is recorded as “able to permeate the membranes”. Also, in the data set with S. aureus USA300 LAC [3], the “Minimal inhibitory concentration (MIC)” value is 3.1 µM (≈ 3.97 µg/mL). For the same compound, the “MIC KP” value in [4] was 25 µM (≈ 32 µg/mL). Moreover, in the data set with S. aureus USA300 LAC [7], the “CFU decrease in kidney” value is “not in spleen and kidney”; the “CFU decrease in spleen” value is “not in spleen and kidney”. Besides, in data set [8], the IL-10 level result is listed as “decrease”, the IL-17A level result is “up-regulation”, the MCP-1/CCL2 level result is recorded as “up-regulation” and the TNFα level result is “decrease”. On fungal proteinase K, the “stability to fungal proteinase K” value is reported as “resistant”. Also, the 50% haemolytic concentration (HC50) – broadly, the concentration giving 50% haemolysis – in the data set with human red blood cells [9] turned out to be 300 µM. In the data set on HaCaT cells, the “relative toxicity to HaCaT cells” value was “slightly more toxic than C10-KR8”.

With `CCOc1ccc2ccccc2c1C(=O)N[C@@H]1C(=O)N2[C@@H]1SC(C)(C)[C@@H]2C(=O)O` [nafcillin, reference compound], in the data set on S. aureus USA300 LAC [5], the “MIC increase during serial passages” value was “over 30 fold”.

Consider `CO[C@H]1/C=C/O[C@@]2(C)Oc3c(C)c(O)c4c(O)c(cc(O)c4c3C2=O)NC(=O)/C(C)=C\C=C\[C@H](C)[C@H](O)[C@@H](C)[C@@H](O)[C@@H](C)[C@H](OC(C)=O)[C@@H]1C` [rifamycin, reference compound], for which the “membrane permeation (propidium iodide fluorescence)” value with S. aureus USA300 LAC [6] is “unable to achieve the same effect”.

As for `CCCCCCCCCC(=O)N[C@@H](CCCCN)C(=O)N[C@@H](CCCNC(=N)N)C(=O)N[C@H](C(=O)N[C@@H](Cc1c[nH]c2ccccc12)C(=O)N[C@@H](CCC(N)=O)C(=O)N[C@@H](CCCNC(=N)N)C(=O)N[C@H](C(=O)N[C@@H](CCCCN)C(N)=O)[C@@H](C)CC)[C@@H](C)CC` [Peptide C10-KR8] (Decanoyl-KRIWQRIK-NH2), the “stability to S. aureus V8 protease” value on S. aureus V8 protease was “except for S. aureus V8 protease”. Moreover, the “MIC EC” value against E. coli ATCC25922 [1] was found to be 12.5 µM (≈ 16 µg/mL). For the same compound, in the data set on S. aureus USA300 LAC [3], the “MIC SA” value lay in the range of 1.5 to 3.1 µM and the “Minimal inhibitory concentration (MIC)” value worked out at 3.1 µM (≈ 3.97 µg/mL). For the same compound, the “MIC KP” value in [4] worked out at 50 µM (≈ 64 µg/mL). In addition, in the data set on human red blood cells [9], the HC50 worked out at 300 µM.

For the compound `CC[C@H](C)[C@H](NC(=O)[C@H](CCCCN)NC(=O)[C@H](CCC(=O)O)NC(=O)[C@H](CCCCN)NC(=O)[C@H](CO)NC(=O)[C@H](CCCCN)NC(=O)[C@H](CCCNC(=N)N)NC(=O)[C@H](Cc1ccccc1)NC(=O)[C@H](Cc1ccccc1)NC(=O)[C@H](CC(=O)O)NC(=O)CNC(=O)[C@H](CC(C)C)NC(=O)[C@@H](N)CC(C)C)C(=O)NCC(=O)N[C@@H](CCCCN)C(=O)N[C@@H](CCC(=O)O)C(=O)N[C@@H](Cc1ccccc1)C(=O)N[C@@H](CCCCN)C(=O)N[C@@H](CCCNC(=N)N)C(=O)N[C@H](C(=O)N[C@H](C(=O)N[C@@H](CCC(N)=O)C(=O)N[C@@H](CCCNC(=N)N)C(=O)N[C@H](C(=O)N[C@@H](CCCCN)C(=O)N[C@@H](CC(=O)O)C(=O)N[C@@H](Cc1ccccc1)C(=O)N[C@@H](CC(C)C)C(=O)N[C@@H](CCCNC(=N)N)C(=O)N[C@@H](CC(N)=O)C(=O)N[C@@H](CC(C)C)C(=O)N[C@H](C(=O)N1CCC[C@H]1C(=O)N[C@@H](CCCNC(=N)N)C(=O)N[C@H](C(=O)N[C@@H](CCC(=O)O)C(=O)N[C@@H](CO)C(=O)O)[C@@H](C)O)C(C)C)[C@@H](C)CC)C(C)C)[C@@H](C)CC` [LL-37], the “MIC PA” value in the data set on P. aeruginosa PAO1 [10] is greater than 50 µM. Further, the HC50 with human red blood cells [11] was 170 µM. Also, the “Minimal inhibitory concentration against S. aureus” value in the data set with S. aureus USA300 LAC [3] (10% TSB) was 50 µM (≈ 225 µg/mL); in the data set with S. aureus USA300 LAC [3] (50% TSB) it was greater than 50 µM; in the data set with S. aureus USA300 LAC [3] (100% MHB), greater than 50 µM; with S. aureus USA300 LAC [3] (100% TSB), greater than 50 µM. Besides, the “MIC KP” value in data set [12] is 6.2 µM (≈ 27.9 µg/mL). The “MIC EC” value in the data set on E. coli ATCC25922 [13] was 3.1 to 6.2 µM.

`CCCCCCCC(=O)N[C@H](CCCCN)C(=O)N[C@H](CCCNC(=N)N)C(=O)N[C@@H](C(=O)N[C@H](Cc1c[nH]c2ccccc12)C(=O)N[C@H](CCC(N)=O)C(=O)N[C@H](CCCNC(=N)N)C(=O)N[C@@H](C(=O)N[C@H](CCCCN)C(=O)N[C@H](CC(=O)O)C(=O)N[C@H](Cc1ccccc1)C(N)=O)[C@H](C)CC)[C@H](C)CC` [Peptide C8-KR10d] (Octanoyl-[dK][dR][dI][dW][dQ][dR][dI][dK][dD][dF]-NH2; C-terminus assumed): the “MIC EC” value in the data set with E. coli ATCC25922 [1] is 6.2 µM (≈ 9.39 µg/mL). In addition, the “MIC PA” value with P. aeruginosa PAO1 [2] is 12.5 µM (≈ 18.9 µg/mL). In the data set on S. aureus USA300 LAC [3], the “MIC SA” value was 3.1 µM (≈ 4.7 µg/mL) and the “Minimal inhibitory concentration (MIC)” value is 3.1 µM (≈ 4.7 µg/mL). Also, the “MIC KP” value in [4] was determined as 12.5 µM (≈ 18.9 µg/mL).
